Results: ChEMBL document CHEMBL2157922, “Synthesis and antifungal activity of diverse C-2 pyridinyl and pyridinylvinyl substituted quinolines” (2012)
≈ marks a conversion by molar mass, not a printed value.

Key:
Candida albicans [1] = test: Antifungal activity against Candida albicans CCC 129 after 48 hrs by broth microdilution technique; type: functional; settings: CCC 129, 48 h
Nannizzia gypsea = test: Antifungal activity against Microsporum gypseum CCC 115 after 48 hrs by broth microdilution technique; type: functional; settings: CCC 115, 48 h
In short: (§1)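 Moulds and dermatophytes were run by CLSI broth microdilution in MOPS-buffered RPMI-1640 at pH 7.0. Aspergillus was incubated at 30 °C and dermatophytes at 28–30 °C, in a moist, dark chamber. MIC100, the lowest concentration with no visible growth, was read visually at a time set by growth of the control fungus.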

Cryptococcus neoformans [2] = test: Antifungal activity against Cryptococcus neoformans IM 983040 after 48 hrs by broth microdilution technique; type: functional; settings: IM 983040, 48 h
In short: (§2)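 C. neoformans was tested by 96-well RPMI-1640 microdilution, with DMSO-matched growth and sterility control wells. Plates were incubated 48 h at 30 °C in a moist, dark chamber and read at OD405. % inhibition = 100 − (CTW − SCW)/(GCW − SCW), in duplicate. For the clinical isolates, MIC80 and MIC50 are the lowest concentrations giving 80% and 50% inhibition.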

Candida albicans [3] = test: Antifungal activity against Candida albicans ATCC 10231 at 31.2 ug/ml after 24 hrs; type: functional; settings: ATCC 10231, 24 h
In short: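 C. albicans was grown in 96-well RPMI-1640 broth microdilution with compound wells diluted from DMSO stocks. Growth wells with matched DMSO and sterility wells were included. After 24 h at 30 °C in a moist, dark chamber, OD405 was read. % inhibition = 100 − (CTW − SCW)/(GCW − SCW) OD, done in duplicate.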

Aspergillus fumigatus = test: Antifungal activity against Aspergillus fumigatus ATCC 26934 after 48 hrs by broth microdilution technique; type: functional; settings: ATCC 26934, 48 h; in short: as §1
Candida albicans [4] = test: Antifungal activity against Candida albicans CCC 125 after 48 hrs by broth microdilution technique; type: functional; settings: CCC 125, 48 h
Trichophyton rubrum = test: Antifungal activity against Trichophyton rubrum CCC 113 after 48 hrs by broth microdilution technique; type: functional; settings: CCC 113, 48 h
Pichia kudriavzevii = test: Antifungal activity against Candida krusei CCC 117 after 48 hrs by broth microdilution technique; type: functional; settings: CCC 117, 48 h
Nakaseomyces glabratus = test: Antifungal activity against Candida glabrata CCC 115 after 48 hrs by broth microdilution technique; type: functional; settings: CCC 115, 48 h
Cryptococcus neoformans [5] = test: Antifungal activity against Cryptococcus neoformans ATCC 32264 after 48 hrs by broth microdilution technique; type: functional; settings: ATCC 32264, 48 h
In short: (§3)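 Yeasts were tested by CLSI broth microdilution in RPMI-1640 buffered to pH 7.0 with MOPS, with compound from 250 down to 0.98 in DMSO stocks. Trays were held at 30 °C in a moist, dark chamber. MIC100, the lowest concentration giving total visual inhibition against the growth control, was read by eye at 48 h.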

Cryptococcus neoformans [6] = test: Antifungal activity against Cryptococcus neoformans IM 972751 after 48 hrs by broth microdilution technique; type: functional; settings: IM 972751, 48 h; in short: as §2
Candida tropicalis = test: Antifungal activity against Candida tropicalis CCC 131 after 48 hrs by broth microdilution technique; type: functional; settings: CCC 131, 48 h
[7] = system: Trichophyton mentagrophytes; test: Antifungal activity against Trichophyton mentagrophytes ATCC 9972 after 48 hrs by broth microdilution technique; type: functional; settings: ATCC 9972, 48 h; in short: as §1
Cryptococcus neoformans [8] = test: Antifungal activity against Cryptococcus neoformans IM 00319 after 48 hrs by broth microdilution technique; type: functional; settings: IM 00319, 48 h; in short: as §2
Aspergillus flavus = test: Antifungal activity against Aspergillus flavus ATCC 9170 after 48 hrs by broth microdilution technique; type: functional; settings: ATCC 9170, 48 h; in short: as §1
Candida albicans [9] = test: Antifungal activity against Candida albicans CCC 130 after 24 hrs by broth microdilution technique; settings: CCC 130, 24 h
Cryptococcus neoformans [10] = test: Antifungal activity against Cryptococcus neoformans IM 972724 after 48 hrs by broth microdilution technique; type: functional; settings: IM 972724, 48 h; in short: as §2
Candida parapsilosis = test: Antifungal activity against Candida parapsilosis CCC 124 after 48 hrs by broth microdilution technique; type: functional; settings: Lodderomyces parapsilosis, CCC 124, 48 h
Candida albicans [11] = test: Antifungal activity against Candida albicans CCC 128 after 48 hrs by broth microdilution technique; type: functional; settings: CCC 128, 48 h
Cryptococcus neoformans [12] = test: Antifungal activity against Cryptococcus neoformans IM 983036 after 48 hrs by broth microdilution technique; type: functional; settings: IM 983036, 48 h; in short: as §2
Candida albicans [13] = test: Antifungal activity against Candida albicans CCC 127 after 48 hrs by broth microdilution technique; type: functional; settings: CCC 127, 48 h
Cryptococcus neoformans [14] = test: Antifungal activity against Cryptococcus neoformans IM 042074 after 48 hrs by broth microdilution technique; type: functional; settings: IM 042074, 48 h; in short: as §2
Aspergillus niger = test: Antifungal activity against Aspergillus niger ATCC 9029 after 48 hrs by broth microdilution technique; type: functional; settings: ATCC 9029, 48 h; in short: as §1
Candida albicans [15] = test: Antifungal activity against Candida albicans ATCC 10231 after 48 hrs by broth microdilution technique; type: functional; settings: ATCC 10231, 48 h; in short: as §3
Candida albicans [16] = test: Antifungal activity against Candida albicans CCC 130 after 48 hrs by broth microdilution technique; type: functional; settings: CCC 130, 48 h
Saccharomyces cerevisiae = test: Antifungal activity against Saccharomyces cerevisiae ATCC 9763 after 48 hrs by broth microdilution technique; type: functional; settings: ATCC 9763, 48 h; in short: as §3
Candida albicans [17] = test: Antifungal activity against Candida albicans CCC 126 after 48 hrs by broth microdilution technique; type: functional; settings: CCC 126, 48 h

Compound: Clc1ccc2nc(/C=C/c3ccncc3)ccc2c1
- MIC50 (Candida albicans [1]): 31.2 µg/mL (≈ 117 µM)
- MIC80 (Candida albicans [1]): 62.5 µg/mL (≈ 234 µM)
- MFC (Nannizzia gypsea): 125 µg/mL (≈ 469 µM)
- MIC (Nannizzia gypsea): 62 µg/mL (≈ 232 µM)
- MIC50 (Cryptococcus neoformans [2]): 15.6 µg/mL (≈ 58.5 µM)
- MIC80 (Cryptococcus neoformans [2]): 62.5 µg/mL (≈ 234 µM)
- inhibition at 31.2 µg/mL (Candida albicans [3]): 80%
- MFC (Aspergillus fumigatus): > 250 µg/mL
- MIC (Aspergillus fumigatus): 250 µg/mL (≈ 937 µM)
- MIC50 (Candida albicans [4]): 31.2 µg/mL (≈ 117 µM)
- MIC80 (Candida albicans [4]): 125 µg/mL (≈ 469 µM)
- MFC (Trichophyton rubrum): 125 µg/mL (≈ 469 µM)
- MIC (Trichophyton rubrum): 62 µg/mL (≈ 232 µM)
- MIC50 (Pichia kudriavzevii): > 250 µg/mL
- MIC80 (Pichia kudriavzevii): > 250 µg/mL
- MIC50 (Nakaseomyces glabratus): > 250 µg/mL
- MIC80 (Nakaseomyces glabratus): > 250 µg/mL
- MFC (Cryptococcus neoformans [5]): 250 µg/mL (≈ 937 µM)
- MIC (Cryptococcus neoformans [5]): 125 µg/mL (≈ 469 µM)
- MIC50 (Cryptococcus neoformans [5]): 15.6 µg/mL (≈ 58.5 µM)
- MIC80 (Cryptococcus neoformans [5]): 31.2 µg/mL (≈ 117 µM)
- MIC50 (Cryptococcus neoformans [6]): 15.6 µg/mL (≈ 58.5 µM)
- MIC80 (Cryptococcus neoformans [6]): 31.2 µg/mL (≈ 117 µM)
- MIC50 (Candida tropicalis): 31.2 µg/mL (≈ 117 µM)
- MIC80 (Candida tropicalis): 125 µg/mL (≈ 469 µM)
- MFC [7]: 125 µg/mL (≈ 469 µM)
- MIC [7]: 62 µg/mL (≈ 232 µM)
- MIC50 (Cryptococcus neoformans [8]): 31.2 µg/mL (≈ 117 µM)
- MIC80 (Cryptococcus neoformans [8]): 62.5 µg/mL (≈ 234 µM)
- MFC (Aspergillus flavus): > 250 µg/mL
- MIC (Aspergillus flavus): 250 µg/mL (≈ 937 µM)
- MIC50 (Candida albicans [9]): 31.2 µg/mL (≈ 117 µM)
- MIC50 (Cryptococcus neoformans [10]): 31.2 µg/mL (≈ 117 µM)
- MIC80 (Cryptococcus neoformans [10]): 62.5 µg/mL (≈ 234 µM)
- MIC50 (Candida parapsilosis): > 250 µg/mL
- MIC80 (Candida parapsilosis): > 250 µg/mL
- MIC50 (Candida albicans [11]): 62.5 µg/mL (≈ 234 µM)
- MIC80 (Candida albicans [11]): 125 µg/mL (≈ 469 µM)
- MIC50 (Cryptococcus neoformans [12]): 7.8 µg/mL (≈ 29.2 µM)
- MIC80 (Cryptococcus neoformans [12]): 62.5 µg/mL (≈ 234 µM)
- MIC50 (Candida albicans [13]): 31.2 µg/mL (≈ 117 µM)
- MIC80 (Candida albicans [13]): 62.5 µg/mL (≈ 234 µM)
- MIC50 (Cryptococcus neoformans [14]): 15.6 µg/mL (≈ 58.5 µM)
- MIC80 (Cryptococcus neoformans [14]): 62.5 µg/mL (≈ 234 µM)
- MFC (Aspergillus niger): > 250 µg/mL
- MIC (Aspergillus niger): 250 µg/mL (≈ 937 µM)
- MFC (Candida albicans [15]): > 250 µg/mL
- MIC (Candida albicans [15]): 125 µg/mL (≈ 469 µM)
- MIC50 (Candida albicans [15]): 15.6 µg/mL (≈ 58.5 µM)
- MIC80 (Candida albicans [15]): 31.2 µg/mL (≈ 117 µM)
- MIC80 (Candida albicans [16]): 62.5 µg/mL (≈ 234 µM)
- MFC (Saccharomyces cerevisiae): > 250 µg/mL
- MIC (Saccharomyces cerevisiae): 125 µg/mL (≈ 469 µM)
- MIC50 (Candida albicans [17]): 31.2 µg/mL (≈ 117 µM)
- MIC80 (Candida albicans [17]): 62.5 µg/mL (≈ 234 µM)
